Bioassay records deposited in PubChem by The Scripps Research Institute Molecular Screening Center.
The sample as a whole holds a higher share of hits than the screen did.
RORA inh – inhibitors of human nuclear receptor RORA; CHO-K1 Gal4-RORA LBD luciferase reporter, luminescence; inhibition, % at 10 µM; 65,000 compounds, 0.43% hits; AID 561;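 active = inhibition above the mean of all tested compounds plus 3 SD, cut at about 52% in these data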;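 also: 0% = RORA-transfected cells with DMSO and 100% = mock-transfected cells lacking RORA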
Target sequence (P35398 whole entry, looked up, the tested form may be a part): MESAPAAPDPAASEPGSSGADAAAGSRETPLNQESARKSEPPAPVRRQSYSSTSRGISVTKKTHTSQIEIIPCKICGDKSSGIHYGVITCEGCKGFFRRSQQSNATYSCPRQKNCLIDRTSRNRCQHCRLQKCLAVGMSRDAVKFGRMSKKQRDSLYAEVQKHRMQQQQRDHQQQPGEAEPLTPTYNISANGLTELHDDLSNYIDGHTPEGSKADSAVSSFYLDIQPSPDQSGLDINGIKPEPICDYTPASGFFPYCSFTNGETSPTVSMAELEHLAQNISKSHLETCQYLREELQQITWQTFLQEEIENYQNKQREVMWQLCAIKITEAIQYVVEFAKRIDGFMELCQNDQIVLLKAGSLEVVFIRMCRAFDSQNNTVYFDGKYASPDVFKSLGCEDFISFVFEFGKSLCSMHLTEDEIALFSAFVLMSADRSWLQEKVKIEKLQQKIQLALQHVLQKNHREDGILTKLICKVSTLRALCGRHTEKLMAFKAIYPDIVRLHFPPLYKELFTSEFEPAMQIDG
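Test system – CHO-K1 Gal4-RORA LBD luciferase reporter cells · Schedule – 20 h at 37 °C · Signal – luminescence from basal luciferase reporter expression · Measure – percent inhibition of basal reporter luminescence, control-normalized · Control set – -RORA mock-transfected DMSO wells 100%, +RORA DMSO wells 0%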
Starred values were filed as active, the others as inactive.

SMILES	RORA inh
COc1cc(C(=S)N2CCCCC2)ccc1OCC(=O)N1CCCC1	-2
CC1CCN(C(=O)CSc2nnc(-c3ccc(S(=O)(=O)N4CCOCC4)cc3)n2C)CC1	8
O=P(O)(O)c1ccccc1OCc1ccccc1	-8
COC(=O)c1ccc(CSc2nc3scc(-c4cccs4)c3c(=O)[nH]2)o1	-7
CCOc1ccc(C(=O)Nc2ccc(Cl)cn2)cc1Cl	-86
O=C1Nc2cc(Cl)cnc2N2CCCC12 (centres undefined)	-9
O=C(NCCOc1ccccc1)c1ccc2c(c1)OCO2	63*
c1ccc(Oc2ccc(-n3cnnn3)cc2)cc1	5
O=C(CSC1=NCCS1)Nc1ccnc2ccccc12	73*
Cc1c(-c2nc(N)nc(Nc3ccccc3)n2)oc2ccccc12	-89
Cc1ccc(C)c(-c2nc3cc(N)ccc3o2)c1	13
c1ccc(-c2noc(C3CCCCC3)n2)nc1	-61
Clc1ccc(OCCN2CCN(c3ncnc4sccc34)CC2)cc1	81*
Fc1ccc(-c2nnc(-c3ccc(Cl)cc3)o2)cc1	-56
O=C(Cc1ccccc1)Nc1nc(-c2cccs2)cs1	-67
CC1(C)CC(=O)C(/C=N/c2ncccc2C(=O)O)=C(O)C1	2
COc1ccc(S(=O)(=O)CCC(=O)NC2CCCCC2)cc1	6
Cc1noc(C(=O)Nc2ccc3c(c2)OCO3)c1Cl	-65
COc1ccc(C(=O)Nc2cc(C)on2)cc1	-77
Cc1ccc(OC(=O)c2ccc(C)c(C)c2)cn1	15
COc1ccc(CCC(=O)NCc2cnn(C)c2)cc1	10
COc1ccccc1C(=O)Nc1c2c(nn1-c1cccc(C)c1C)CS(=O)(=O)C2	20
CCOC(=O)c1ccccc1NC(=O)CSc1nnnn1C1CCCCC1	-54
CCN1CCN(C(=O)c2cc3nc(-c4ccccc4)cc(C(F)(F)F)n3n2)CC1	11
O=C(NCc1ccco1)Nc1ccc(Br)cc1Cl	-57
SMILES	RORA inh
NC(=O)C1CCN(C(=O)CSCc2ccccc2Cl)CC1	-16
CC(C)=CCC(C)(C)CNC(=O)NC1CCCCC1	-5
Cc1ccccc1S(=O)(=O)Cc1ccc(C(=O)NCCCOC(C)C)o1	17
COc1ccccc1-c1nnc(SCC(=O)Nc2nc(-c3ccccc3)cs2)n1C	-14
O=C(O)c1cccc(COc2ccccc2Cl)c1	92*
Cc1ccc2nc(Nc3ccc4[nH]c(=O)[nH]c4c3)c(-n3nc(C)cc3C)nc2c1	-59
Cc1ccc(-c2nsc3c(N4CCC(C(N)=O)CC4)ncnc23)cc1	57*
Cn1nc(CC(=O)Nc2ccc3c(c2)OCCO3)c2ccccc2c1=O	75*
O=c1[nH]c(CN2CCN(Cc3ccc4c(c3)OCO4)CC2)nc2sc3c(c12)CCC3	9
c1ccc(-c2noc(-c3ccc4c(c3)OCO4)n2)nc1	78*
Cc1cc(C(=O)CSc2nnc(-c3ccccc3)n2-c2ccccc2)c(C)n1-c1ncn[nH]1	-11
O=c1c2ccccc2cnn1-c1nc2ccccc2s1	90*
O=C(COc1ccccc1)n1nc(-c2ccc(Cl)cc2)nc1NCc1ccco1	-60
COc1ccc(Oc2ccc(S(=O)(=O)N3CCCCC3)cc2S(=O)(=O)N2CCCCC2)cc1	9
CCOC(=O)Cc1csc(NC(=O)CSc2nnc(-c3ccc(OC)cc3)n2C)n1	-6
CSCCC(CO)NC(=O)OCc1ccccc1 (centres undefined)	16
O=C(Cn1ccc2ccccc2c1=O)N1CCN(Cc2ccc3c(c2)OCO3)CC1	-8
CCc1ccc(-c2cn3nc(C)c(C)nc3n2)cc1	86*
CSc1ccc(CNc2ccccn2)cc1	-61
NC(=O)NC1CCCc2c1[nH]c1ccc(Cl)cc21 (centres undefined)	10
CC(=O)c1sc(NC(=O)C2(F)C(F)(F)C(F)(F)C(F)(F)C(F)(F)C2(F)F)nc1C	90*
COc1nc(N(C#N)CC(N)=O)nc(N2CCCC2)n1	0
c1ccc(CN2CCN(c3nc(-c4ccccc4)nc(-n4ccnc4)n3)CC2)cc1	22
CCOc1ccc(C(=O)N2CCCC2C(=O)O)cc1 (centres undefined)	7
O=C(Nc1nc2ccccc2[nH]1)c1ccccc1F	86*
SMILES	RORA inh
COc1ccc(CNC(=O)CN(CC2CCCO2)C(=O)CNS(=O)(=O)c2ccc(F)cc2)cc1 (centres undefined)	20
C=CCSc1nc2ccccc2n1Cc1nnc(-c2cccs2)o1	18
O=C(Nc1ccccc1N1CCN(C(=O)c2ccccc2)CC1)c1cc2ccccc2o1	-7
COc1cc2ccccc2cc1C(=O)Nc1cccnc1	-77
COc1ccc(C)cc1-n1nnnc1SCc1nc2ccccc2s1	-50
COc1ccc(Cl)cc1NC(=O)CN(C1CCCCC1)S(C)(=O)=O	24
CCCc1cc(NCCN2CCOCC2)n2c(nc3ccccc32)c1C#N	-6
O=C(c1n[nH]c2ccccc12)N1CCN(S(=O)(=O)c2ccc3ccccc3c2)CC1	5
Cc1c(C(=O)NCc2cccnc2)sc2nc(-c3ccccc3)cn12	-54
c1ccc2nc(-c3nc4ccccc4o3)ccc2c1	58*
COc1ccc(N2C(=O)CSC2c2ccc3c(c2)OCO3)c(OC)c1 (centres undefined)	6
O=C(Nc1cccc(Br)c1)c1cc2ccccc2o1	-71
O=C(c1ccc(Cl)cc1)N1CCCCC(Sc2nnc(-c3ccc4c(c3)OCO4)o2)C1=O (centres undefined)	76*
O=C1C2C3C=CC(C3)C2C(=O)N1c1ccc(-c2nc3ccccc3o2)cc1 (centres undefined)	-73
CCOC(=O)c1[nH]c(C)c(C(=O)c2cc(F)ccc2F)c1C	8
O=C(C1CC1)N1CCN=C1SCc1ccccc1Cl	-5
COc1ccc(NC(=O)CCCC2=NS(=O)(=O)c3ccccc3N2)cc1	6
CC(OC(=O)c1ccco1)C(=O)NCc1cccs1 (centres undefined)	10
COc1ccc2c(c1)[nH]c1c(N3CCN(Cc4ccc5c(c4)OCO5)CC3)ncnc12	72*
COc1ccc(CNC(=O)C2CSC(=O)C2)cc1 (centres undefined)	11
CC(C)(C)NC(=O)CSc1nnc(NC(=O)CCn2cnc3ccccc3c2=O)s1	9
Cc1cc(NC(=O)COc2cccc3cccnc23)no1	-14
COc1cc(-c2nnc(COc3ccc4ccccc4c3)o2)cc(OC)c1OC	11
CCOC(=O)C1=C(C)SC2=NS(=O)(=O)CCN21	4
Clc1ccc(-c2nnc(NC3=NCCCCC3)o2)cc1	65*
SMILES	RORA inh
COCCn1nnnc1C(c1ccc(C)cc1)N1CCN(Cc2ccc3c(c2)OCO3)CC1 (centres undefined)	9
CC(=O)Nc1ccc(S(=O)(=O)NCCNC(=O)c2ccccc2F)cc1	4
CCN(CC)S(=O)(=O)c1ccc(NC(=O)c2ccccn2)cc1	-49
O=C(O)[C@H](Cc1ccccc1)NC(=O)N1CCOCC1	9
CC1Cc2nc(SCC(=O)OCc3ccccc3)n(C)c(=O)c2S1 (centres undefined)	9
COC(=O)c1sc2nc(N3CCCCC3)c3c(c2c1N)CC(C)(C)N(C)C3	-1
CCCOc1ccccc1C1CC(=O)Nc2cc3c(cc21)OCCO3 (centres undefined)	60*
